Reference: ChEMBL document CHEMBL1135437, “Novel, non-acylguanidine-type Na(+)/H(+) exchanger inhibitors: synthesis and pharmacology of 5-tetrahydroquinolinylidene aminoguanidine derivatives” (J Med Chem, 2002)

Key:
Rattus norvegicus [1] = experiment: In vivo inhibitory effect on the myocardial infarct size of ischemia-reperfusion injury model of rat. Administered intravenously 5 min before occlusion.; type: functional, Myocardium
Outline: (§1)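 Male Wistar rats (11–12 weeks), anesthetized; left coronary artery occluded 1 h, then reperfused 24 h. Dose 0.1 or 0.3 mg/kg iv, 5 min before occlusion. Area at risk stained with 1% Evans blue; six left-ventricle slices stained with 1% TTC, 37 °C, 10 min. Infarct size expressed as % of area at risk by weight. n = 5–7.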

[2] = in vitro inhibition against NHE to inhibit the acid induced swelling in human platelets by 50%; type: functional
Outline: (§2)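 Platelet-rich plasma from forearm-vein blood of normal adult men, adjusted to 10 × 10^4/µL. Compound in DMSO added 3 min before sodium propionate buffer (135 mM, pH 6.7, 37 °C), final DMSO 1%. Light transmission at 550 nm recorded; maximum upstroke velocity in the first minute used. 100% inhibition defined by vehicle vs HOE-642 (10^-5 M). IC50 = 50% inhibition of swelling; triplicate experiments.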

Rattus norvegicus [3] = experiment: In vivo inhibitory effect on the Myocardial Infarct size of Ischemia-Reperfusion Injury model of rat. Administered intravenously […].; type: functional, Myocardium; details: in the assay text read “5 min before” for “2 hr before”
Rattus norvegicus [4] = experiment: In vivo inhibitory effect on the Myocardial Infarct size of Ischemia-Reperfusion Injury model of rat. Administered intravenously 5 min before occlusion.; type: functional, Myocardium; outline: as §1
[5] = In vitro inhibition of acid induced swelling in rat platelets by 50% as a measure of NHE inhibition; type: functional
Outline: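 Platelet-rich plasma from male Wistar rats (13–15 weeks), diluted in saline to 40 × 10^4/µL. Compound in DMSO added 3 min before sodium propionate buffer (135 mM, pH 6.7, 37 °C), final DMSO 1%. Swelling read as the change in 550 nm light transmission 1 min later, corrected with platelet-poor plasma. 100% inhibition defined by vehicle vs HOE-642 (10^-5 M). IC50 from triplicate experiments.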

Rattus norvegicus [6] = experiment: In vivo inhibitory effect on the myocardial infarct size of ischemia-reperfusion injury model of rat administered intravenously 5 min before occlusion; type: functional, Myocardium; outline: as §1
[7] = In vitro inhibition against Na+/H+ exchanger(NHE) by measuring its ability to inhibit the acid induced swelling in human platelets by 50%; type: functional; outline: as §2

SMILES	IC50 [2] [µM]	Inhibition [5] [%]	also measured
CS(=O)(=O)O.CS(=O)(=O)O.Cc1ccnc2c1/C(=N/N=C(N)N)C[C@H](c1ccccc1Cl)C2	0.009		Inhibition (Rattus norvegicus [1]): 44%
CS(=O)(=O)O.CS(=O)(=O)O.Cc1ccc(F)cc1[C@H]1C/C(=N\N=C(N)N)c2c(C)ccnc2C1	0.013		Inhibition (Rattus norvegicus [3]): 33%
CS(=O)(=O)O.CS(=O)(=O)O.Cc1ccnc2c1/C(=N/N=C(N)N)C[C@H](c1cc(Cl)sc1Cl)C2	0.007		Inhibition (Rattus norvegicus [4]): 43%
Cc1ccnc2c1/C(=N/N=C(N)N)CC(c1ccccn1)C2.Cl.Cl (stereo unspecified)		23	
Cc1ccnc2c1/C(=N/N=C(N)N)CC(c1c(Cl)cccc1Cl)C2.Cl.Cl (stereo unspecified)		23	
Cc1ccnc2c1/C(=N/N=C(N)N)CC(c1ccncc1)C2.Cl.Cl (stereo unspecified)		25	
CC(C)c1ccc(C(=O)N=C(N)N)cc1S(C)(=O)=O [CARIPORIDE]			Inhibition (Rattus norvegicus [6]): 28%; IC50 [7]: 0.21 µM
